ChEMBL document CHEMBL1938272 (Bioorg Med Chem, 2012)
pIC50: −log10 of the molar value.

Legend:
HEK293 = assay: Inhibition of TNFalpha-activated NF-kappaB expressed in HEK293 cells at 50 uM by luciferase reporter gene assay; type: cell-based
Aromatase [1] = target: T1, Aromatase (Homo sapiens, UniProt P11511); details: 2 h, read-out: Imax
T1 sequence (P11511 whole entry): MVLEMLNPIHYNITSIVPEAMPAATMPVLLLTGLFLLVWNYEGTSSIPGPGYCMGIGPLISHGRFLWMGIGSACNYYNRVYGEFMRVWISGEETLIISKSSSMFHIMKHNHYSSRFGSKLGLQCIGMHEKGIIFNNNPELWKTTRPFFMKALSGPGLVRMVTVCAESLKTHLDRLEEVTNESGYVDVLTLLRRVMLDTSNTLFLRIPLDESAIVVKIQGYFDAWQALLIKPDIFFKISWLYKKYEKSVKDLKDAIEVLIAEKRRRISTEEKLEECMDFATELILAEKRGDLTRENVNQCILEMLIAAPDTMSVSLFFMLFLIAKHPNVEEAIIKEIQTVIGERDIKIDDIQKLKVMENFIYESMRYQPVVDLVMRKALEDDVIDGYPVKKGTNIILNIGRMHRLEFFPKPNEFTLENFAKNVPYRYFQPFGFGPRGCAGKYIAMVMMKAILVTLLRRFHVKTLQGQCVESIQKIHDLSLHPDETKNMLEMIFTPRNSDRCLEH

[2] = target: NAD(P)H dehydrogenase [quinone] 1 (Mus musculus) (UniProt Q64669); assay: Induction of QR1-mediated cytoprotective activity in mouse Hepa-1c1c7 cells at 50 uM assessed as cell survival; type: cell-based
Sequence of NAD(P)H dehydrogenase [quinone] 1 (Mus musculus) (Q64669 whole entry): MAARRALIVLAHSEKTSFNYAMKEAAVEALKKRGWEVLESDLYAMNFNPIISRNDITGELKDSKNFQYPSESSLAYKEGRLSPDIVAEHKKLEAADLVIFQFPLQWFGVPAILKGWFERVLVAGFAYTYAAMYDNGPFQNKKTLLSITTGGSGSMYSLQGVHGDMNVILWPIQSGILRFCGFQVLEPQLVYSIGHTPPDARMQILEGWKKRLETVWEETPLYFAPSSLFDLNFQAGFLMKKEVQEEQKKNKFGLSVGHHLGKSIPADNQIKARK

Aromatase [3] = target: T1, Aromatase
[4] = tested on: Radical scavenging activity; assay: Antioxidant activity assessed as DPPH free radical scavenging activity at 400 uM after 30 mins by spectrophotometry; type: functional
RAW264.7 = assay: Antiinflammatory activity in mouse RAW264.7 cells assessed as inhibition of LPS-induced NO production at 40 uM preincubated for 30 mins before LPS challenge by Griess method
MCF7 = assay: Antiproliferative activity against human MCF7 cells after 72 hrs by SRB assay; type: functional, cell-based; details: MCF7, 72 h
Summary of the method: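 MCF-7 breast cancer cells exposed to serially diluted compounds (DMSO) for 72 h at 37 °C in CO2 incubator; fixed with 10% trichloroacetic acid, stained with 0.4% SRB, OD read at 515 nm. Zero-day control of 1 × 10^4 cells per well processed after 30 min. Survival = (OD test − OD zero-day)/(OD control − OD zero-day) × 100; IC50 from survival.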

[5] = target: NAD(P)H dehydrogenase [quinone] 1 (Mus musculus) (UniProt Q64669); assay: Induction of QR1-mediated cytoprotective activity in mouse BPrc1 cells at 50 uM assessed as cell survival; type: cell-based
[6] = target: NAD(P)H dehydrogenase [quinone] 1 (Mus musculus) (UniProt Q64669); assay: Induction of QR1 activity in mouse Hepa-1c1c7 cells using MTT as substrate by spectrophotometry; type: cell-based
Summary of the method: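 Mouse hepatoma Hepa 1c1c7 cells were incubated with compound, then permeabilised with digitonin. QR1 activity was read as MTT reduction to formazan at 595 nm, with crystal violet total protein run in parallel. Induction ratio is activity versus control; CD is the concentration doubling activity, derived only when the ratio is above 2.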

[7] = target: NAD(P)H dehydrogenase [quinone] 1 (Mus musculus) (UniProt Q64669); assay: Induction of QR1-mediated cytoprotective activity in mouse TAOc1 mutant Hepa cells at 50 uM assessed as cell survival; type: cell-based
[8] = target: NAD(P)H dehydrogenase [quinone] 1 (Mus musculus) (UniProt Q64669); assay: Induction of QR1 activity in mouse TAOc1 mutant Hepa cells using MTT as substrate by spectrophotometry; type: cell-based
[9] = target: NAD(P)H dehydrogenase [quinone] 1 (Mus musculus) (UniProt Q64669); assay: Induction of QR1 activity in mouse BPrc1 cells using MTT as substrate by spectrophotometry; type: cell-based

SMILES | inhibition (HEK293) [%] | inhibition at 50 µM (Aromatase [1]) [%] | Survival [2] [%] | pIC50 (Aromatase [3]) | inhibition [4] [%] | inhibition at 40 µM (RAW264.7) [%] | pIC50 (MCF7) | Survival [5] [%] | CD [6] [µM] | Survival [7] [%] | CD [8] [µM] | CD [9] [µM]
Oc1ccc(CCc2cc(O)cc(O)c2)cc1 [DIHYDRORESVERATROL] | 16.7 | 37.8 | 82.6 | < 4.30 | 14.7 | 36.2 | 4.52 |  |  |  |  | 
Clc1ccc(-c2nsc(-c3ccc(Cl)cc3)n2)cc1 | 0 | 9.7 | 78.3 | < 4.30 | 2.7 | 5.1 |  | 79.3 | 4 | 77.8 |  | 
Ic1ccc(-c2nsc(-c3ccc(I)cc3)n2)cc1 | 0 | 36.7 | 105 | < 4.30 |  | 20.3 |  |  |  |  |  | 
N#Cc1cccc(-c2nsc(-c3cccc(C#N)c3)n2)c1 |  | 22.1 | 57.9 | < 4.30 | 1.4 | 26.4 |  |  |  |  |  | 
c1ccc2cc(-c3nsc(-c4ccc5ccccc5c4)n3)ccc2c1 |  | 15.8 | 88.8 | < 4.30 | 1.1 | 0.5 |  | 98.1 |  | 96.9 |  | 
FC(F)(F)c1ccc(-c2nsc(-c3ccc(C(F)(F)F)cc3)n2)cc1 | 0 | 41 | 97.9 | < 4.30 | 2.5 | 8.5 |  | 71 |  | 91 |  | 
Oc1ccc(/C=C/c2cc(O)cc(O)c2)cc1 |  |  | 88.7 |  |  |  |  | 86.3 |  | 86.3 |  | 
Cc1cc(Cl)ccc1-c1nsc(-c2ccc(Cl)cc2C)n1 | 0 | 35.3 | 77.3 | < 4.30 | 3.7 | 10.1 | 4.40 | 94.7 | 0.44 | 71 | 3.8 | 2.8
Clc1ccc(Cl)c(-c2nsc(-c3cc(Cl)ccc3Cl)n2)c1 |  | 16.6 | 88.1 | < 4.30 | 1 | 17.9 | 4.75 | 94.7 |  | 82.8 | 41 | 44.5
Oc1ccc(/C=C\c2cc(O)cc(O)c2)cc1 |  |  | 89.3 |  |  |  |  | 77.8 |  | 100 |  | 49.7
CC(C)(C)c1ccc(-c2nsc(-c3ccc(C(C)(C)C)cc3)n2)cc1 | 0 | 43.5 | 47.5 | < 4.30 | 2.9 | 0.5 |  | 85.1 | 27.7 | 74.1 |  | 
Cc1cc(Br)ccc1-c1nsc(-c2ccc(Br)cc2C)n1 | 6.7 | 47.8 | 71.3 | < 4.30 | 2.2 | 23.3 | 4.40 | 95.9 |  | 68.6 |  | 
N#Cc1ccc(-c2nsc(-c3ccc(C#N)cc3)n2)cc1 |  | 38.5 | 46.2 | < 4.30 | 6 | -0.4 | 4.50 |  |  |  |  | 
Fc1cccc(-c2nsc(-c3cccc(F)c3)n2)c1 |  | 41.8 | 77.6 | < 4.30 | 1.3 | 3.2 | 4.46 | 73.5 |  | 77.1 |  | 
Brc1cccc(-c2nsc(-c3cccc(Br)c3)n2)c1 | 0 | 48.4 | 79.3 | < 4.30 | 1 | 22.8 | 4.51 | 92.3 | 0.059 | 77.7 | 2.5 | 6.5
Fc1ccccc1-c1nsc(-c2ccccc2F)n1 |  | 53.2 | 86.2 | < 4.30 | 3.8 | 24.6 | 4.50 | 88.4 |  | 82.5 |  | 
Cc1ccc(-c2nsc(-c3ccc(C)cc3)n2)cc1 |  | 21.3 | 96.8 | < 4.30 | 7.2 | 9.6 |  |  |  |  |  | 
Cc1ccc(-c2nsc(-c3ccc(C)cc3Br)n2)c(Br)c1 | 0 | 48.3 | 49.6 | < 4.30 | 3.4 | 25 |  |  |  |  |  | 
CCCCc1ccc(-c2nsc(-c3ccc(CCCC)cc3)n2)cc1 |  | 35.5 | 100 | < 4.30 | 2.1 | -3.5 |  |  |  |  |  | 
FC(F)(F)c1ccccc1-c1nsc(-c2ccccc2C(F)(F)F)n1 | 0 | 21.6 | 88.8 | < 4.30 | 2.9 | 6.7 |  | 81 |  | 89.8 |  | 
Brc1ccc(-c2nsc(-c3ccc(Br)cc3)n2)cc1 | 0 | 37.4 | 87 | < 4.30 | 0.8 | 17.1 |  | 60.3 |  | 80.1 |  | 
O=[N+]([O-])c1ccc(-c2nsc(-c3ccc([N+](=O)[O-])cc3)n2)cc1 |  | 29.4 | 78.9 | < 4.30 | 7.3 | 1.6 |  |  |  |  |  | 
Clc1ccc(-c2nsc(-c3ccc(Cl)c(Cl)c3)n2)cc1Cl |  | 23 | 80 | < 4.30 | 9.6 | 21.5 | 4.63 |  |  |  |  | 
Brc1ccccc1-c1nsc(-c2ccccc2Br)n1 | 0 | 44.8 | 72.5 | < 4.30 | 1.8 | 9.1 | 4.46 | 100 |  | 99.1 |  | 
Fc1ccc(-c2nsc(-c3ccc(F)cc3)n2)cc1 | 0 | 45.2 | 96.3 | < 4.30 | 6.9 | 22.2 | 4.73 | 86.4 |  | 83 |  | 
Clc1ccccc1-c1nsc(-c2ccccc2Cl)n1 |  | 49.7 | 75.2 | < 4.30 | 2.8 | -5.9 | 4.45 | 83.8 |  | 100 | 44.3 | 34.6
Clc1ccc(-c2nsc(-c3ccc(Cl)cc3Cl)n2)c(Cl)c1 |  | 40.3 | 30.6 | < 4.30 | 2.9 | 25 |  | 89.8 |  | 82.4 |  | 
Ic1cccc(-c2nsc(-c3cccc(I)c3)n2)c1 | 0 | 30.6 | 103 | < 4.30 | 14.3 | 15.6 | 4.43 | 77.3 | 3.1 | 73.6 |  | 
COc1ccc(-c2nsc(-c3ccc(OC)cc3)n2)cc1 |  | 11.1 | 94.2 | < 4.30 | 3.1 | 1.7 | 4.76 |  |  |  |  | 
Clc1cccc(-c2nsc(-c3cccc(Cl)c3Cl)n2)c1Cl | 0 | 45.9 | 47 | < 4.30 | 11.1 | 21.4 | 4.99 | 56.3 | 2 | 74.5 |  | 
